Measurements as given in ChEMBL document CHEMBL5058577, “EUbOPEN Chemogenomics Library 2 (Multiplex)” (2022).
Non-standard residues stand in square brackets, D forms with d. Residues, ends and D or L forms follow the SMILES beside them.

Test system: U2OS
Assay: Multiplex assay against U2OS
Type: toxicity, cell-based
Settings: human
Summary of the method: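 With compound added, live cells were imaged on a CQ1 microscope at 37°C and 5% CO2; staining with Hoechst33342, BioTracker Green Microtubule Cytoskeleton Dye, MitoTracker Red and Annexin V Alexa Fluor 680 had been done at seeding. The CellPathfinder machine-learning gating scheme split cells into Hoechst high-intensity objects or normal cells, normal cells into healthy, pyknosed or fragmented nuclei, and pyknosed cells into mitotic or apoptotic. The tubulin, mitochondrial-mass and membrane-permeability phenotypes are per cents of healthy-nucleus cells.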

[1] = 12 h, 1 µM, compound concentration 1 uM, replicate 1
[2] = 12 h, 1 µM, compound concentration 1 uM, replicate 2
[3] = 12 h, 10 µM, compound concentration 10 uM, replicate 1
[4] = 12 h, 10 µM, compound concentration 10 uM, replicate 2
[5] = 24 h, 1 µM, compound concentration 1 uM, replicate 1
[6] = 24 h, 1 µM, compound concentration 1 uM, replicate 2
[7] = 24 h, 10 µM, compound concentration 10 uM, replicate 1
[8] = 24 h, 10 µM, compound concentration 10 uM, replicate 2
[9] = 48 h, 1 µM, compound concentration 1 uM, replicate 1
[10] = 48 h, 1 µM, compound concentration 1 uM, replicate 2
[11] = 48 h, 10 µM, compound concentration 10 uM, replicate 1
[12] = 48 h, 10 µM, compound concentration 10 uM, replicate 2

COc1cc(C(=O)N2CC[C@@H](O)[C@@H](N)C2)cc2nc(-c3cc4ccccc4n3CC3CC3)n(C)c12.Cl
Population Apoptotic (%) [1]: 50% | Population Fragmented Nuclei (%) [1]: 32% | Population Healthy Nuclei (%) [1]: 53% | Population Hoechst High Intensity Objects (%) [1]: 4% | Population Membrane Permeable-Phenotype (%) [1]: 38% | Population Mitochondria Different-Phenotype (%) [1]: 16% | Population Mitotic Cells (%) [1]: 50% | Population Normal (%) [1]: 95% | Population Pyknosed Nuclei (%) [1]: 14% | Population Tubulin-Different-Phenotype (%) [1]: 29% | Total Cell Count [1]: 223 | Population Apoptotic (%) [2]: 75% | Population Fragmented Nuclei (%) [2]: 15% | Population Healthy Nuclei (%) [2]: 75% | Population Hoechst High Intensity Objects (%) [2]: 1% | Population Membrane Permeable-Phenotype (%) [2]: 20% | Population Mitochondria Different-Phenotype (%) [2]: 18% | Population Mitotic Cells (%) [2]: 25% | Population Normal (%) [2]: 98% | Population Pyknosed Nuclei (%) [2]: 8% | Population Tubulin-Different-Phenotype (%) [2]: 15% | Total Cell Count [2]: 92 | Population Apoptotic (%) [3]: 68% | Population Fragmented Nuclei (%) [3]: 23% | Population Healthy Nuclei (%) [3]: 38% | Population Hoechst High Intensity Objects (%) [3]: 6% | Population Membrane Permeable-Phenotype (%) [3]: 75% | Population Mitochondria Different-Phenotype (%) [3]: 88% | Population Mitotic Cells (%) [3]: 31% | Population Normal (%) [3]: 93% | Population Pyknosed Nuclei (%) [3]: 37% | Population Tubulin-Different-Phenotype (%) [3]: 96% | Total Cell Count [3]: 208 | Population Apoptotic (%) [4]: 56% | Population Fragmented Nuclei (%) [4]: 16% | Population Healthy Nuclei (%) [4]: 61% | Population Hoechst High Intensity Objects (%) [4]: 5% | Population Membrane Permeable-Phenotype (%) [4]: 79% | Population Mitochondria Different-Phenotype (%) [4]: 91% | Population Mitotic Cells (%) [4]: 44% | Population Normal (%) [4]: 94% | Population Pyknosed Nuclei (%) [4]: 22% | Population Tubulin-Different-Phenotype (%) [4]: 94% | Total Cell Count [4]: 120 | Population Apoptotic (%) [5]: 78% | Population Fragmented Nuclei (%) [5]: 28% | Population Healthy Nuclei (%) [5]: 54% | Population Hoechst High Intensity Objects (%) [5]: 3% | Population Membrane Permeable-Phenotype (%) [5]: 19% | Population Mitochondria Different-Phenotype (%) [5]: 14% | Population Mitotic Cells (%) [5]: 21% | Population Normal (%) [5]: 96% | Population Pyknosed Nuclei (%) [5]: 17% | Population Tubulin-Different-Phenotype (%) [5]: 12% | Total Cell Count [5]: 243 | Population Apoptotic (%) [6]: 75% | Population Fragmented Nuclei (%) [6]: 18% | Population Healthy Nuclei (%) [6]: 69% | Population Hoechst High Intensity Objects (%) [6]: 2% | Population Membrane Permeable-Phenotype (%) [6]: 17% | Population Mitochondria Different-Phenotype (%) [6]: 18% | Population Mitotic Cells (%) [6]: 25% | Population Normal (%) [6]: 97% | Population Pyknosed Nuclei (%) [6]: 11% | Population Tubulin-Different-Phenotype (%) [6]: 17% | Total Cell Count [6]: 109 | Population Apoptotic (%) [7]: 84% | Population Fragmented Nuclei (%) [7]: 25% | Population Healthy Nuclei (%) [7]: 35% | Population Hoechst High Intensity Objects (%) [7]: 4% | Population Membrane Permeable-Phenotype (%) [7]: 57% | Population Mitochondria Different-Phenotype (%) [7]: 88% | Population Mitotic Cells (%) [7]: 15% | Population Normal (%) [7]: 95% | Population Pyknosed Nuclei (%) [7]: 38% | Population Tubulin-Different-Phenotype (%) [7]: 78% | Total Cell Count [7]: 222 | Population Apoptotic (%) [8]: 71% | Population Fragmented Nuclei (%) [8]: 26% | Population Healthy Nuclei (%) [8]: 48% | Population Membrane Permeable-Phenotype (%) [8]: 50% | Population Mitochondria Different-Phenotype (%) [8]: 85% | Population Mitotic Cells (%) [8]: 28% | Population Pyknosed Nuclei (%) [8]: 25% | Population Tubulin-Different-Phenotype (%) [8]: 90% | Total Cell Count [8]: 133 | Population Apoptotic (%) [9]: 82% | Population Fragmented Nuclei (%) [9]: 23% | Population Healthy Nuclei (%) [9]: 61% | Population Hoechst High Intensity Objects (%) [9]: 2% | Population Membrane Permeable-Phenotype (%) [9]: 9% | Population Mitochondria Different-Phenotype (%) [9]: 5% | Population Mitotic Cells (%) [9]: 17% | Population Normal (%) [9]: 97% | Population Pyknosed Nuclei (%) [9]: 15% | Population Tubulin-Different-Phenotype (%) [9]: 5% | Total Cell Count [9]: 304 | Population Apoptotic (%) [10]: 76% | Population Membrane Permeable-Phenotype (%) [10]: 17% | Population Mitochondria Different-Phenotype (%) [10]: 11% | Population Mitotic Cells (%) [10]: 23% | Population Pyknosed Nuclei (%) [10]: 14% | Population Tubulin-Different-Phenotype (%) [10]: 12% | Total Cell Count [10]: 149 | Population Apoptotic (%) [11]: 88% | Population Fragmented Nuclei (%) [11]: 29% | Population Healthy Nuclei (%) [11]: 35% | Population Hoechst High Intensity Objects (%) [11]: 12% | Population Membrane Permeable-Phenotype (%) [11]: 47% | Population Mitochondria Different-Phenotype (%) [11]: 65% | Population Mitotic Cells (%) [11]: 11% | Population Normal (%) [11]: 87% | Population Pyknosed Nuclei (%) [11]: 35% | Population Tubulin-Different-Phenotype (%) [11]: 62% | Total Cell Count [11]: 232 | Population Apoptotic (%) [12]: 92% | Population Fragmented Nuclei (%) [12]: 30% | Population Hoechst High Intensity Objects (%) [12]: 6% | Population Mitochondria Different-Phenotype (%) [12]: 84% | Population Mitotic Cells (%) [12]: 7% | Population Normal (%) [12]: 93% | Population Pyknosed Nuclei (%) [12]: 34% | Population Tubulin-Different-Phenotype (%) [12]: 75% | Total Cell Count [12]: 131

CC(C)C[C@@H]1NC(=O)[C@@H](C(C)C)NC(=O)[C@@H]2CCCN2C(=O)[C@@H](CC(=O)O)NC(=O)[C@@H](Cc2c[nH]c3ccccc23)NC1=O [BQ-123] (cyclo(L[dW][dD]P[dV]))
Population Apoptotic (%) [1]: 77% | Population Fragmented Nuclei (%) [1]: 20% | Population Healthy Nuclei (%) [1]: 69% | Population Hoechst High Intensity Objects (%) [1]: 0% | Population Membrane Permeable-Phenotype (%) [1]: 1% | Population Mitochondria Different-Phenotype (%) [1]: 1% | Population Mitotic Cells (%) [1]: 22% | Population Normal (%) [1]: 99% | Population Pyknosed Nuclei (%) [1]: 9% | Population Tubulin-Different-Phenotype (%) [1]: 0% | Total Cell Count [1]: 228 | Population Apoptotic (%) [2]: 83% | Population Fragmented Nuclei (%) [2]: 19% | Population Healthy Nuclei (%) [2]: 75% | Population Hoechst High Intensity Objects (%) [2]: 2% | Population Membrane Permeable-Phenotype (%) [2]: 2% | Population Mitochondria Different-Phenotype (%) [2]: 0% | Population Mitotic Cells (%) [2]: 16% | Population Normal (%) [2]: 97% | Population Pyknosed Nuclei (%) [2]: 5% | Population Tubulin-Different-Phenotype (%) [2]: 8% | Total Cell Count [2]: 118 | Population Apoptotic (%) [3]: 78% | Population Fragmented Nuclei (%) [3]: 29% | Population Healthy Nuclei (%) [3]: 65% | Population Hoechst High Intensity Objects (%) [3]: 2% | Population Membrane Permeable-Phenotype (%) [3]: 8% | Population Mitochondria Different-Phenotype (%) [3]: 1% | Population Mitotic Cells (%) [3]: 21% | Population Normal (%) [3]: 97% | Population Pyknosed Nuclei (%) [3]: 4% | Population Tubulin-Different-Phenotype (%) [3]: 3% | Total Cell Count [3]: 294 | Population Apoptotic (%) [4]: 75% | Population Fragmented Nuclei (%) [4]: 25% | Population Healthy Nuclei (%) [4]: 70% | Population Membrane Permeable-Phenotype (%) [4]: 7% | Population Mitochondria Different-Phenotype (%) [4]: 4% | Population Mitotic Cells (%) [4]: 25% | Population Tubulin-Different-Phenotype (%) [4]: 2% | Total Cell Count [4]: 99 | Population Apoptotic (%) [5]: 69% | Population Fragmented Nuclei (%) [5]: 16% | Population Healthy Nuclei (%) [5]: 75% | Population Hoechst High Intensity Objects (%) [5]: 0% | Population Membrane Permeable-Phenotype (%) [5]: 2% | Population Mitochondria Different-Phenotype (%) [5]: 1% | Population Mitotic Cells (%) [5]: 30% | Population Normal (%) [5]: 99% | Population Pyknosed Nuclei (%) [5]: 8% | Population Tubulin-Different-Phenotype (%) [5]: 1% | Total Cell Count [5]: 279 | Population Apoptotic (%) [6]: 85% | Population Fragmented Nuclei (%) [6]: 11% | Population Healthy Nuclei (%) [6]: 77% | Population Membrane Permeable-Phenotype (%) [6]: 6% | Population Mitochondria Different-Phenotype (%) [6]: 0% | Population Mitotic Cells (%) [6]: 14% | Population Pyknosed Nuclei (%) [6]: 10% | Population Tubulin-Different-Phenotype (%) [6]: 3% | Total Cell Count [6]: 137 | Population Apoptotic (%) [7]: 92% | Population Fragmented Nuclei (%) [7]: 24% | Population Healthy Nuclei (%) [7]: 67% | Population Hoechst High Intensity Objects (%) [7]: 2% | Population Membrane Permeable-Phenotype (%) [7]: 8% | Population Mitochondria Different-Phenotype (%) [7]: 2% | Population Mitotic Cells (%) [7]: 8% | Population Normal (%) [7]: 97% | Population Pyknosed Nuclei (%) [7]: 7% | Population Tubulin-Different-Phenotype (%) [7]: 4% | Total Cell Count [7]: 338 | Population Apoptotic (%) [8]: 100% | Population Healthy Nuclei (%) [8]: 74% | Population Hoechst High Intensity Objects (%) [8]: 0% | Population Membrane Permeable-Phenotype (%) [8]: 6% | Population Mitochondria Different-Phenotype (%) [8]: 8% | Population Mitotic Cells (%) [8]: 0% | Population Normal (%) [8]: 99% | Population Pyknosed Nuclei (%) [8]: 1% | Total Cell Count [8]: 113 | Population Apoptotic (%) [9]: 77% | Population Fragmented Nuclei (%) [9]: 14% | Population Healthy Nuclei (%) [9]: 79% | Population Hoechst High Intensity Objects (%) [9]: 1% | Population Membrane Permeable-Phenotype (%) [9]: 3% | Population Mitochondria Different-Phenotype (%) [9]: 1% | Population Mitotic Cells (%) [9]: 22% | Population Normal (%) [9]: 98% | Population Pyknosed Nuclei (%) [9]: 5% | Population Tubulin-Different-Phenotype (%) [9]: 3% | Total Cell Count [9]: 407 | Population Apoptotic (%) [10]: 100% | Population Fragmented Nuclei (%) [10]: 18% | Population Healthy Nuclei (%) [10]: 70% | Population Mitochondria Different-Phenotype (%) [10]: 3% | Population Mitotic Cells (%) [10]: 0% | Population Pyknosed Nuclei (%) [10]: 10% | Population Tubulin-Different-Phenotype (%) [10]: 2% | Total Cell Count [10]: 226 | Population Apoptotic (%) [11]: 94% | Population Fragmented Nuclei (%) [11]: 19% | Population Healthy Nuclei (%) [11]: 70% | Population Hoechst High Intensity Objects (%) [11]: 1% | Population Membrane Permeable-Phenotype (%) [11]: 5% | Population Mitochondria Different-Phenotype (%) [11]: 2% | Population Mitotic Cells (%) [11]: 5% | Population Normal (%) [11]: 98% | Population Pyknosed Nuclei (%) [11]: 9% | Population Tubulin-Different-Phenotype (%) [11]: 3% | Total Cell Count [11]: 435 | Population Apoptotic (%) [12]: 81% | Population Fragmented Nuclei (%) [12]: 20% | Population Healthy Nuclei (%) [12]: 66% | Population Mitochondria Different-Phenotype (%) [12]: 6% | Population Mitotic Cells (%) [12]: 18% | Population Pyknosed Nuclei (%) [12]: 12% | Population Tubulin-Different-Phenotype (%) [12]: 2% | Total Cell Count [12]: 131
